# STAT1 activator: increases IFN-gamma driven STAT1 reporter signal; activation (% of control), % at 5.5 µM; AID 932; NIH 3T3 STAT1-luciferase reporter, luminescence; 100% = IFN-gamma alone, no compound; 200,000 tested, 2.6% active;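 active = activation above the screen-wide mean activation plus 3 SD, cut at about 130% in these data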;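 note: raw ratio to IFN-gamma control signal so 100% means no change and 0% no light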
# NF-kB neuron act: NF-kB expression increase, human neuronal cells; NF-kB reporter expression; active compounds read high; fold change at 12.5 µM; 190,000 tested, 1.6% active; AID 1239; in the data active = fold change above about 3.3
# Wee1 stabilizer: blocks degradation of human Wee1 kinase; P30291; HeLa Luc-Wee1K328M stability, luciferase luminescence; 100% = proteasome inhibitor MG132 effect; reporter increase, % at 5 µM; 220,000 tested, 1.2% active;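 active = activation above the mean of all tested compounds plus 3 SD, set per screening run, cut at about 8.8% in these data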;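 note: cells exposed to compound for 20 h before luminescence read; 0% = DMSO alone and 100% = MG132 at 30 µM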
# APP 5'UTR act: APP 5'UTR luciferase reporter activation. SH-SY5Y APP 5'UTR luciferase reporter, luminescence; zero percent = DMSO vehicle wells. activation, % at 2 µM. 190,000 tested, 1% active. AID 1276;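 active = activation above a set limit, based on mean plus 3 SD of controls, cut at about 140% in these data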
# p97 ATPase inh: blocks human p97 ATPase activity | AID 1481 | 220,000 tested, 0.42% active | inhibition, % at 8 µM | recombinant p97 ATPase, Kinase-Glo ATP luminescence, 3 h | P55072; in the data active = inhibition above about 15%;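 note: 0% = DMSO vehicle and 100% = wells lacking enzyme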
# Mdm2 ligase inh: blocks human Mdm2 ubiquitin ligase activity; cell-based MDM2 ubiquitination luciferase reporter, 2 h; 0 = plate control, 100 = twice control, blank-subtracted; signal enhancement, % at 5 µM; 210,000 tested, 0.11% active;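 active = signal enhancement of 30% or more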;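 note: luminescence tracks abundance of the self-degrading MDM2-luciferase fusion protein; higher signal means inhibition of MDM2 E3 ligase activity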
# Target sequence (Q00987 whole entry, looked up, the tested form may be a part): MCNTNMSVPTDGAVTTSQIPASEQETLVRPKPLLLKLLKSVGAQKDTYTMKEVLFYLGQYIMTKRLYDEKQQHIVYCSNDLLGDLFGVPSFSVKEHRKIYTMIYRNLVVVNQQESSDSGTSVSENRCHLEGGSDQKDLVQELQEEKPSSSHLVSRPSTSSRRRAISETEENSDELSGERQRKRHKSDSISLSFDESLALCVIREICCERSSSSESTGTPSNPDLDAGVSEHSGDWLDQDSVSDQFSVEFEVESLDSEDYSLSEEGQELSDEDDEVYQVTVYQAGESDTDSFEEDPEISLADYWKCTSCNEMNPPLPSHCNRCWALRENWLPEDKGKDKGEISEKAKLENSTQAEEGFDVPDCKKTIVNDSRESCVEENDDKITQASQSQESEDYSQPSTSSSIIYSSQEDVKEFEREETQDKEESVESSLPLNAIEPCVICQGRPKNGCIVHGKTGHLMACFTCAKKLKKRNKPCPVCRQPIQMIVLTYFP
#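 Assay system: mammalian cells stably expressing self-ubiquitinating, self-degrading MDM2 E3–luciferase fusion. Quantity: 2000 cells in each well. Medium: DMEM culture medium. Compound dosing: single-point 5 µM. Timing: cell settling 4 h, compound treatment 2 h, both 37 °C. Technique: luciferase luminescence. Read-out basis: percent signal gain over controls, blank-subtracted. Benchmarks: plate controls and plate blanks.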
# The depositor's hits bear a star; . = not tested or not shown. Only some compounds are listed: those with a hit (about 4.6% of all), similar ones and a draw of the others.
SMILES,STAT1 activator,NF-kB neuron act,Wee1 stabilizer,APP 5'UTR act,p97 ATPase inh,Mdm2 ligase inh
COc1ccc(/C=N/Nc2ncc(-c3ccccc3)cn2)c(OC)c1,105,0.67,0,-1,5,3
O=C(NC(=S)Nc1ccc2c(c1)OCCO2)c1ccc(F)cc1Cl,131*,2,3,13,1,-9
N#C/C(=C\c1ccccc1OCc1ccc(C(=O)O)cc1)C(=O)Nc1ccc(O)cc1,96,1.4,-1,-2,14,-24
CC(C)CCn1cnc2c(sc3nc4c(cc32)CSC(C)(C)C4)c1=O,118,0.99,-3,231*,-1,-26
COc1cc(/C=C2\CC/C(=C\c3cc(OC)c(O)c(OC)c3)C2=O)cc(OC)c1O,132*,0.67,3,-5,19*,-8
Cc1ccc(-c2cc(-c3cccc(F)c3)n[nH]2)c(O)c1,104,9.6*,8,215*,-4,-22
CC(=O)N/C(N)=N/c1nc(=O)c2ccccc2s1,.,.,3,.,4,-21
CCCc1cc2c(=O)c(-c3nc4ccccc4s3)c(COCC(=O)O)oc2cc1O,97,1.4,-1,49,2,-8
O=C(NNC(=S)Nc1ccc(Cl)cc1)c1cccs1,131*,1.8,0,53,4,2
CCNc1ccc(C(=O)OCC(=O)c2cc(C)n(Cc3ccc4c(c3)OCO4)c2C)cc1[N+](=O)[O-],89,1.1,-3,-2,5,3
O=C(CC(c1cccs1)S(=O)(=O)c1ccccc1)c1ccc(F)cc1 (stereo not drawn),115,0.97,0,36,3,2
COC(=O)c1ccc(CSc2nc3ccccc3o2)cc1,92,3.8*,-1,126,-1,-84
O=C(COc1ccc(Oc2ccccc2)cc1)NCc1cn2ccccc2n1,108,1.5,10*,-18,-1,7
O=C(NC1CCCCCCC1)c1ccc2c(c1)OCO2,125,6.9*,5,153*,-2,-24
CCOC(=O)CC(=O)NC1(Cc2ccc(O)cc2)CCCCC1,103,1.1,0,18,2,-14
O=C(Nc1ccccc1Cl)c1ccc(-n2cccn2)c([N+](=O)[O-])c1,105,1.1,-2,8,-1,-1
CC(C)CCNC(=O)NC(=O)CSc1nnc(-c2ccccc2Br)o1,100,1.2,-1,16,-4,-19
COc1ccc2nc(SCC(=O)/C(C#N)=C(\C)N)[nH]c2c1,141*,4.1*,2,121,2,9
Cc1ccc(N2CCN(c3ccc(NCc4nc5ccccc5n4C)cc3)CC2)cc1,99,0.96,-2,-15,7,5
CCCOc1ccc(-c2nnc(-c3ccncc3)o2)cc1,126,3.7*,2,124,-3,-30
Oc1ccc2oc3c(c2c1C=NCc1ccncc1)CCCC3,.,.,25*,.,-1,1
COc1ccccc1NC(=S)NC(=O)c1ccc(-c2ccc(Cl)cc2)o1,100,1.1,14*,7,-1,-4
C=CCN(CC=C)C(=O)CCc1nnc(CCc2c[nH]c3ccccc23)o1,115,1.8,-2,-3,2,-2
Cc1cc(Br)ccc1OCCCCN1CCCCC1,106,0.92,1,-1,5,1
COc1ccc(-c2cc3nc(C)cc(N)n3n2)cc1,78,4.1*,-3,147*,-51,-56
SMILES,STAT1 activator,NF-kB neuron act,Wee1 stabilizer,APP 5'UTR act,p97 ATPase inh,Mdm2 ligase inh
COc1ccc(N2CCN(C(=O)NCc3ccc(OC)c(Cl)c3)CC2)cc1,107,1.1,-2,13,2,16
COc1nc(C)nc2c1sc1nc3c(cc12)COC(C)(C)C3,137*,2.6,6,55,-1,-14
COc1ccc(NC(=O)Nc2ccc3nonc3c2)cc1,.,.,-3,.,4,-10
O=C(CCc1nc2ccccc2s1)Nc1ccccc1,96,0.97,0,-1,-2,-14
O=C(N/N=C1\CCCCc2ccccc21)c1ccccn1,117,1.9,3,51,6,4
Cc1nc2ncnn2c(C)c1Cc1cccc(C(F)(F)F)c1,94,0.89,-3,7,-6,9
CCOC(=O)c1ccc(NC(=O)c2cn(CCC#N)nc2-c2ccc3c(c2)OCCO3)cc1,96,0.7,0,-4,3,-15
c1ccc(CSc2ncccn2)cc1,103,1.3,0,3,-4,-21
CC(C)(C)Nc1nc(Oc2ccc(=O)[nH]n2)nc(N2CCOCC2)n1,97,1,9.6*,-19,7,1
CC1=C(C(=O)N2CCOCC2)C(c2cccc3ccccc23)NC(=S)N1 (stereo not drawn),98,0.99,11*,24,5,-9
O=C(Nc1cc2c(cc1Br)OCCCO2)c1ccccc1,146*,3.1,-1,114,7,-7
O=S(=O)(NCc1ccccc1)c1ccc(Br)c2nsnc12,.,.,0,.,-2,-8
O=c1c(-c2ccccc2)n[nH]c2ccccc12,124,3.4*,3,112,2,-16
Cc1cc(C(=O)COC(=O)c2ccncc2)c(C)n1Cc1ccco1,129*,0.6,2,25,1,-54
CC(=O)c1ccc2c(c1)OCCOCCOCCO2,.,.,-2,.,4,-35
Oc1ccc(-c2cn3cc(C(F)(F)F)ccc3n2)cc1,98,13*,2,229*,-2,-46
CC(C)(C)C(=O)Nc1ccc(-c2cn3ccsc3n2)cc1,72,3.3*,1,158*,2,-8
Cc1occc1C(=O)N/N=C/C=C/c1ccccc1,146*,2.6,4,55,-3,2
C=CCOc1ccc(C=Nc2ccc(Cl)cc2)c(O)c1,99,1,-1,-9,5,-2
Cn1cc(CN2C[C@]3(C)C[C@H]2CC(C)(C)C3)c(-c2ccc3c(c2)OCCO3)n1,105,1.3,-1,1,4,-22
O=C(Nc1ccc2oc(-c3ccccc3F)nc2c1)c1ncn[nH]1,136*,5.3*,2,138*,0,6
COc1ccc(C2NN=C(c3ccc(C)cc3)S2)cc1OC (stereo not drawn),136*,3.5*,5,164*,4,17
O=C(COc1ccc(Br)cc1Br)NC(=S)Nc1cccc(CO)c1,119,1.5,11*,96,0,-5
CN(C)/C=C(/C(=O)c1ccc(Cl)cc1Cl)S(=O)(=O)c1ccccc1,106,1.9,9.6*,.,1,-10
Cc1ccc(NC2=Nc3ccccc3CS2)cc1,100,5.6*,4,184*,-6,-66
CC(C)COC(=O)c1ccc(NC(=O)C2C3CCC(C3)C2C(=O)O)cc1 (stereo not drawn),143*,0.93,2,65,2,2
COC(=O)c1sc(NC(=O)c2oc3ccccc3c2C)nc1C,144*,2.5,0,27,-2,-20
COc1cccc(C2=CC(c3cccc(OC)c3OC(F)F)n3nnnc3N2)c1 (stereo not drawn),97,1.5,1,10,0,4
CS(=O)(=O)N(Cc1ccc(Cl)cc1)c1ccc(C(=O)NCCSc2ccccn2)cc1,98,0.92,4,4,0,7
COc1nc(-c2ccccc2)nnc1-c1ccccc1,156*,6.2*,-2,180*,0,-10

# Screening data from PubChem.
